From ChEMBL document CHEMBL1133909, “Piperazine-based CCR5 antagonists as HIV-1 inhibitors. I: 2(S)-methyl piperazine as a key pharmacophore element” (Bioorg Med Chem Lett, 2001)

Legend:
[1] = Antiviral activity was measured as inhibition of the growth of primary HIV-1 isolate (US-1) in human peripheral blood mononuclear cells; assay type: functional
[2] = biological target: T1, Muscarinic acetylcholine receptor M2 (Homo sapiens, UniProt P08172); assay: Affinity for Muscarinic acetylcholine receptor M2
T1 sequence (P08172 whole entry): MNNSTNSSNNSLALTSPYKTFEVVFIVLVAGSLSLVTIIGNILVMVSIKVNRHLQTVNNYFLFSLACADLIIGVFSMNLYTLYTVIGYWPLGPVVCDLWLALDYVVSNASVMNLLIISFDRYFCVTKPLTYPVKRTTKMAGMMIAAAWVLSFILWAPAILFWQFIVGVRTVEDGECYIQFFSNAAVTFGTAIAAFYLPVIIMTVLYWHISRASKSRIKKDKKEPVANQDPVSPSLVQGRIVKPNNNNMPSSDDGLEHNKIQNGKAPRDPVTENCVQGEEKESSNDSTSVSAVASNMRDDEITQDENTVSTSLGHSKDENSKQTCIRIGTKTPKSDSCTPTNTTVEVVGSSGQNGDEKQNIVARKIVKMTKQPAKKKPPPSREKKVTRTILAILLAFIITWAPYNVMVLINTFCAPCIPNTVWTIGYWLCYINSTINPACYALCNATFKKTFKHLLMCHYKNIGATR

[3] = biological target: T2, C-C chemokine receptor type 5 (Homo sapiens, UniProt P51681); assay: Inhibition of [125I]-labeled RANTES binding to C-C chemokine receptor type 5
T2 sequence (P51681 whole entry): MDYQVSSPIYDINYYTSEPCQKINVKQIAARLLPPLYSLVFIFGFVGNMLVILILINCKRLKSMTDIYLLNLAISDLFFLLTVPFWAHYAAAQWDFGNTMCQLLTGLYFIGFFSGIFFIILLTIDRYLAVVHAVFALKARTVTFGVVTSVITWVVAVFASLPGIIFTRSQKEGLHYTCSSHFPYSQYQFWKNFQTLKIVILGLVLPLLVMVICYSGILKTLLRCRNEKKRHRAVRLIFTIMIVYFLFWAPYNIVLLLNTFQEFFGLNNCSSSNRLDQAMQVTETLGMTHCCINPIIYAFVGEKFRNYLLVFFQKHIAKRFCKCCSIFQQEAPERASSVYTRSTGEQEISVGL
Summary of the method: (§1)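 Membranes from CHO cells expressing CCR5 incubated 1 h with 125I-RANTES, with or without compound. Counts averaged. IC50 taken as the amount inhibiting 50% of total 125I-RANTES binding. Ki derived from the binding data. Standard error 10%; assay-to-assay variability 2–3 fold.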

[4] = biological target: T2, C-C chemokine receptor type 5; assay: Ability to inhibit [125I]-labeled RANTES binding to C-C chemokine receptor type 5; summary of the method: as §1
[5] = biological target: T2, C-C chemokine receptor type 5; assay: Ability to inhibit [125I]-labeled RANTES binding to C-C chemokine receptor type 5 expressed in membrane preparation of CHO cells; assay type: cell membranes; summary of the method: as §1

Structure (SMILES)	Ki [2] [nM]	Ki [3] [nM]	Ki [5] [nM]	IC50 [1] [nM]	IC50 [4] [nM]
Cc1cccc(C)c1C(=O)N1CCC(N2CCN([C@@H](C)c3ccc(Cc4ccc5c(c4)OCO5)cc3)[C@@H](C)C2)CC1	760	18	–	8	–
C[C@H]1CN(C2CCN(C(=O)c3c(Cl)cccc3Cl)CC2)CCN1[C@@H](C)c1ccc(S(=O)(=O)c2ccc3c(c2)OCO3)cc1	270	49	–	–	–
Cc1cccc(C)c1C(=O)N1CCC(N2CCN([C@@H](C)c3ccc(S(=O)(=O)c4ccc5c(c4)OCO5)cc3)[C@H](C)C2)CC1	0.8	–	–	–	440
Cc1cccc(C)c1C(=O)N1CCC(N2CCN([C@@H](C)c3ccc(Cc4cccc(Cl)c4)cc3)[C@@H](C)C2)CC1	> 1400	45	–	–	–
Cc1cccc(C)c1C(=O)N1CCC(N2CCN(Cc3ccc(Cc4ccc5c(c4)OCO5)cc3)[C@@H](C)C2)CC1	> 40	44	–	–	–
C[C@H]1CN(C2CCN(C(=O)c3c(F)cccc3F)CC2)CCN1[C@@H](C)c1ccc(S(=O)(=O)c2ccc3c(c2)OCO3)cc1	352	230	–	–	–
Cc1cccc(C)c1C(=O)N1CCC(N2CCN(Cc3ccc(S(=O)(=O)c4ccc5c(c4)OCO5)cc3)[C@@H](C)C2)CC1	> 40	74	–	–	–
C[C@H]1CN(C2CCN(C(=O)c3c(N)cccc3Cl)CC2)CCN1[C@@H](C)c1ccc(S(=O)(=O)c2ccc3c(c2)OCO3)cc1	100	32	–	–	–
Cc1cccc(C)c1C(=O)N1CCC(N2CCN([C@@H](C)c3ccc(S(=O)(=O)c4ccc5c(c4)OCO5)cc3)[C@@H](C)C2)CC1	485	28	–	–	–
Cc1ccccc1C(=O)N1CCC(N2CCN([C@@H](C)c3ccc(Cc4ccc5c(c4)OCO5)cc3)[C@@H](C)C2)CC1	35	–	–	–	90

Now from value to compound, other results behind:

Ki [2] [nM]	Ki [3] [nM]	Ki [5] [nM]	Structure (SMILES)	IC50 [1] [nM]	IC50 [4] [nM]
497	352	–	Cc1cccc(C)c1C(=O)N1CCC(N2CCN(Cc3ccc(Cc4ccc5c(c4)OCO5)cc3)CC2)CC1	–	–
31	> 1300	–	Cc1cccc(C)c1C(=O)N1CCC(N2CCN(Cc3ccc(S(=O)(=O)c4ccc5c(c4)OCO5)cc3)CC2)CC1	–	–
1	442	–	Cc1cccc(C)c1C(=O)N1CCC(N2CCN([C@@H](C)c3ccc(S(=O)(=O)c4ccc5c(c4)OCO5)cc3)CC2)CC1	–	–
100	–	31	Cc1cccc(N)c1C(=O)N1CCC(N2CCN([C@@H](C)c3ccc(S(=O)(=O)c4ccc5c(c4)OCO5)cc3)[C@@H](C)C2)CC1	–	–
